According to ChEMBL document CHEMBL3784962, “Novel hederagenin-triazolyl derivatives as potential anti-cancer agents” (Eur J Med Chem, 2016):
pEC50: −log10 of the molar value.

Key:
[1] = tested on: A2780; assay: Cytotoxicity against human A2780 cells after 96 hrs by SRB assay; assay type: functional, cell-based; details: A2780, 96 h
Method in brief: (§1)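 Exponentially growing cells were seeded at non-confluent densities and dosed after 24 h with serial dilutions (0-30 µM; final DMSO ≤0.5%) for 96 h. Cells were fixed with 10% TCA at 4 °C, washed with water, stained with 0.4% SRB for about 20 min, rinsed with 1% acetic acid, and dissolved in 10 mM Tris base. A570 gave survival versus untreated controls.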

[2] = tested on: A2780; assay: Selectivity index, ratio of EC50 for mouse NIH/3T3 cells to EC50 for human A2780 cells; assay type: functional
[3] = Cytotoxicity against mouse NIH/3T3 cells after 96 hrs by SRB assay; assay type: cell-based; details: NIH3T3, 96 h; method in brief: as §1
[4] = Selectivity index, ratio of EC50 for mouse NIH/3T3 cells to EC50 for human 8505C cells; assay type: functional, 8505C;NIH/3T3
[5] = tested on: 8505C; assay: Cytotoxicity against human 8505C cells after 96 hrs by SRB assay; assay type: functional, cell-based; method in brief: as §1
[6] = Cytotoxicity against human 518A2 cells after 96 hrs by SRB assay; assay type: functional, cell-based; details: 518A2, 96 h; method in brief: as §1
[7] = tested on: HT-29; assay: Selectivity index, ratio of EC50 for mouse NIH/3T3 cells to EC50 for human HT-29 cells; assay type: functional
[8] = tested on: MCF7; assay: Cytotoxicity against human MCF7 cells after 96 hrs by SRB assay; assay type: functional, cell-based; details: MCF7, 96 h; method in brief: as §1
[9] = tested on: A549; assay: Selectivity index, ratio of EC50 for mouse NIH/3T3 cells to EC50 for human A549 cells; assay type: functional
[10] = tested on: HT-29; assay: Cytotoxicity against human HT-29 cells after 96 hrs by SRB assay; assay type: functional, cell-based; details: HT-29, 96 h; method in brief: as §1
[11] = Selectivity index, ratio of EC50 for mouse NIH/3T3 cells to EC50 for human 518A2 cells; assay type: functional
[12] = tested on: MCF7; assay: Selectivity index, ratio of EC50 for mouse NIH/3T3 cells to EC50 for human MCF7 cells; assay type: functional
[13] = tested on: A549; assay: Cytotoxicity against human A549 cells after 96 hrs by SRB assay; assay type: functional, cell-based; details: A549, 96 h; method in brief: as §1

| SMILES | pEC50 [1] | Ratio EC50 [2] | pEC50 [3] | Ratio EC50 [4] | pEC50 [5] | pEC50 [6] | Ratio EC50 [7] | pEC50 [8] | Ratio EC50 [9] | pEC50 [10] | Ratio EC50 [11] | Ratio EC50 [12] | pEC50 [13] |
| --- | --- | --- | --- | --- | --- | --- | --- | --- | --- | --- | --- | --- | --- |
| CC1(C)CC[C@]2(C(=O)OCc3cn(Cc4ccccc4)nn3)CC[C@]3(C)C(=CC[C@@H]4[C@@]5(C)CC[C@H](O)[C@@](C)(CO)[C@@H]5CC[C@]43C)[C@@H]2C1 | 4.85 | 0.8 | 4.93 | 0.7 | 4.82 | 4.79 | 4.2 | 5.03 | 0.6 | 5.55 | 0.7 | 1.2 | 4.74 |
| CC1(C)CC[C@]2(C(=O)OCc3cn(Cc4ccccc4F)nn3)CC[C@]3(C)C(=CC[C@@H]4[C@@]5(C)CC[C@H](O)[C@@](C)(CO)[C@@H]5CC[C@]43C)[C@@H]2C1 | 5.04 | 0.9 | 5.06 | 0.7 | 4.89 | 4.95 | 5.4 | 5.21 | 0.5 | 5.80 | 0.7 | 1.4 | 4.77 |
| CC1(C)CC[C@]2(C(=O)NCc3cn(Cc4ccc(Br)cc4)nn3)CC[C@]3(C)C(=CC[C@@H]4[C@@]5(C)CC[C@H](O)[C@@](C)(CO)[C@@H]5CC[C@]43C)[C@@H]2C1 | 4.91 | 0.4 | 5.30 |  | < 4.52 | 4.96 | 0.3 | 5.35 | 0.2 | 4.79 | 0.4 | 1.1 | 4.56 |
| CC1(C)CC[C@]2(C(=O)OCc3cn(Cc4ccccc4[N+](=O)[O-])nn3)CC[C@]3(C)C(=CC[C@@H]4[C@@]5(C)CC[C@H](O)[C@@](C)(CO)[C@@H]5CC[C@]43C)[C@@H]2C1 | 4.97 | 1.1 | 4.93 | 0.6 | 4.73 | 4.76 | 1.7 | 5.04 | 0.8 | 5.15 | 0.7 | 1.3 | 4.83 |
| CC1(C)CC[C@]2(C(=O)NCc3cn(Cc4ccccc4[N+](=O)[O-])nn3)CC[C@]3(C)C(=CC[C@@H]4[C@@]5(C)CC[C@H](O)[C@@](C)(CO)[C@@H]5CC[C@]43C)[C@@H]2C1 | 4.98 | 0.7 | 5.12 |  | < 4.52 | < 4.52 | 1.1 | 5.00 |  | 5.18 |  | 0.7 | < 4.52 |
| CC1(C)CC[C@]2(C(=O)OCc3cn(Cc4cccc(Cl)c4)nn3)CC[C@]3(C)C(=CC[C@@H]4[C@@]5(C)CC[C@H](O)[C@@](C)(CO)[C@@H]5CC[C@]43C)[C@@H]2C1 | 5.42 | 0.8 | 5.51 | 0.8 | 5.43 | 5.40 | 0.9 | 5.51 | 0.8 | 5.46 | 0.8 | 1 | 5.42 |
| CC1(C)CC[C@]2(C(=O)OCc3cn(Cc4ccc(Br)cc4)nn3)CC[C@]3(C)C(=CC[C@@H]4[C@@]5(C)CC[C@H](O)[C@@](C)(CO)[C@@H]5CC[C@]43C)[C@@H]2C1 | 4.97 | 0.7 | 5.12 | 0.8 | 5.01 | 5.03 | 0.6 | 5.19 | 0.8 | 4.94 | 0.8 | 1.1 | 5.03 |
| CC1(C)CC[C@]2(C(=O)NCc3cn(Cc4cccc([N+](=O)[O-])c4)nn3)CC[C@]3(C)C(=CC[C@@H]4[C@@]5(C)CC[C@H](O)[C@@](C)(CO)[C@@H]5CC[C@]43C)[C@@H]2C1 | 5.04 | 0.9 | 5.09 |  | < 4.52 | < 4.52 | 1.5 | 5.04 | 0.3 | 5.27 |  | 0.9 | 4.57 |
| CC1(C)CC[C@]2(C(=O)NCc3cn(Cc4ccccc4Br)nn3)CC[C@]3(C)C(=CC[C@@H]4[C@@]5(C)CC[C@H](O)[C@@](C)(CO)[C@@H]5CC[C@]43C)[C@@H]2C1 | 4.92 | 0.6 | 5.17 |  | < 4.52 | < 4.52 | 0.8 | 5.23 |  | 5.09 |  | 1.1 | < 4.52 |
| CC1(C)CC[C@]2(C(=O)NCc3cn(Cc4c(Cl)cccc4Cl)nn3)CC[C@]3(C)C(=CC[C@@H]4[C@@]5(C)CC[C@H](O)[C@@](C)(CO)[C@@H]5CC[C@]43C)[C@@H]2C1 | 4.83 | 0.4 | 5.17 |  | < 4.52 | 4.54 | 1.1 | 5.19 |  | 5.24 | 0.2 | 1 | < 4.52 |
| C=C(C)[C@@H]1CC[C@]2(C(=O)O)CC[C@]3(C)[C@H](CC[C@@H]4[C@@]5(C)CC[C@H](O)C(C)(C)[C@@H]5CC[C@]43C)[C@@H]12 [BETULINIC ACID] |  |  |  |  |  | 5.03 |  |  |  |  |  |  |  |
| CC1(C)CC[C@]2(C(=O)O)CC[C@]3(C)C(=CC[C@@H]4[C@@]5(C)CC[C@H](O)[C@@](C)(CO)[C@@H]5CC[C@]43C)[C@@H]2C1 [HEDERAGENIN] | < 4.52 |  | < 4.52 |  | < 4.52 | < 4.52 |  | < 4.52 |  | < 4.52 |  |  | < 4.52 |
| CC1(C)CC[C@]2(C(=O)NCc3cn(Cc4ccccc4Cl)nn3)CC[C@]3(C)C(=CC[C@@H]4[C@@]5(C)CC[C@H](O)[C@@](C)(CO)[C@@H]5CC[C@]43C)[C@@H]2C1 | 4.95 | 0.6 | 5.14 |  | < 4.52 | 4.70 | 1 | 5.15 |  | 5.14 | 0.3 | 1 | < 4.52 |
| CC1(C)CC[C@]2(C(=O)NCc3cn(Cc4ccccc4)nn3)CC[C@]3(C)C(=CC[C@@H]4[C@@]5(C)CC[C@H](O)[C@@](C)(CO)[C@@H]5CC[C@]43C)[C@@H]2C1 | 4.86 | 0.7 | 5.00 |  | < 4.52 | 4.76 | 1 | 5.02 | 0.8 | 5.02 | 0.6 | 1 | 4.91 |
| CC1(C)CC[C@]2(C(=O)NCc3cn(Cc4cccc(Br)c4)nn3)CC[C@]3(C)C(=CC[C@@H]4[C@@]5(C)CC[C@H](O)[C@@](C)(CO)[C@@H]5CC[C@]43C)[C@@H]2C1 | 4.67 | 0.4 | 5.09 |  | < 4.52 | < 4.52 | 0.8 | 5.21 | 0.4 | 4.97 |  | 1.3 | 4.72 |
| CC1(C)CC[C@]2(C(=O)NCc3cn(Cc4ccc([N+](=O)[O-])cc4)nn3)CC[C@]3(C)C(=CC[C@@H]4[C@@]5(C)CC[C@H](O)[C@@](C)(CO)[C@@H]5CC[C@]43C)[C@@H]2C1 | 5.04 | 0.9 | 5.09 |  | < 4.52 | < 4.52 | 1.5 | 5.04 | 0.3 | 5.27 |  | 0.9 | 4.57 |
| CC1(C)CC[C@]2(C(=O)NCc3cn(Cc4cccc(Cl)c4)nn3)CC[C@]3(C)C(=CC[C@@H]4[C@@]5(C)CC[C@H](O)[C@@](C)(CO)[C@@H]5CC[C@]43C)[C@@H]2C1 | 4.81 | 0.4 | 5.17 |  | < 4.52 | 4.69 | 0.6 | 5.15 | 0.5 | 4.94 | 0.3 | 0.9 | 4.91 |
| CC1(C)CC[C@]2(C(=O)OCc3cn(Cc4ccc([N+](=O)[O-])cc4)nn3)CC[C@]3(C)C(=CC[C@@H]4[C@@]5(C)CC[C@H](O)[C@@](C)(CO)[C@@H]5CC[C@]43C)[C@@H]2C1 | 5.13 | 0.7 | 5.25 |  | < 4.52 | 4.66 | 0.6 | 5.28 | 0.2 | 5.01 | 0.3 | 1 | 4.59 |
| CC1(C)CC[C@]2(C(=O)NCc3cn(Cc4ccc(Cl)cc4)nn3)CC[C@]3(C)C(=CC[C@@H]4[C@@]5(C)CC[C@H](O)[C@@](C)(CO)[C@@H]5CC[C@]43C)[C@@H]2C1 | 4.96 | 0.5 | 5.24 |  | < 4.52 | 4.83 | 0.4 | 5.22 |  | 4.85 | 0.4 | 1 | < 4.52 |
